# ChEMBL document CHEMBL1914423, “New imidazo[2,1-b]thiazole derivatives: synthesis, in vitro anticancer evaluation, and in silico studies” (Eur J Med Chem, 2011)
# Key:
# Type in all cases: functional
# [1] = test system: KM12; test: Anticancer activity against human KM12 cells assessed as cell growth at 10^-5 M after 48 hrs by SRB assay; details: KM12, 48 h, read-out: Activity
# Method in brief: (§1)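 NCI-60 single-dose screen at one concentration. Cells grown in RPMI 1640 with 5% FBS and 2 mM L-glutamine, plated at 5000–40,000 cells/well, and pre-incubated 24 h at 37 °C in 5% CO2 before DMSO-dissolved drug was added. Cells fixed with TCA, SRB-stained, absorbance read at 515 nm. Percent growth calculated against time-zero and untreated control plates.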
# [2] = test system: PC-3; test: Anticancer activity against human PC3 cells assessed as cell growth at 10^-5 M after 48 hrs by SRB assay; details: PC-3, 48 h, read-out: Activity
# [3] = test system: HCC 2998; test: Anticancer activity against human HCC2998 cells assessed as cell growth at 10^-5 M after 48 hrs by SRB assay; details: HCC 2998, 48 h, read-out: Activity; method in brief: as §1
# [4] = test system: OVCAR-3; test: Anticancer activity against human OVCAR3 cells assessed as cell growth at 10^-5 M after 48 hrs by SRB assay; details: OVCAR-3, 48 h, read-out: Activity
# [5] = test system: A498; test: Anticancer activity against human A498 cells assessed as cell growth at 10^-5 M after 48 hrs by SRB assay; details: A498, 48 h, read-out: Activity; method in brief: as §1
# [6] = test system: SK-MEL-28; test: Anticancer activity against human SK-MEL-28 cells assessed as cell growth at 10^-5 M after 48 hrs by SRB assay; details: SK-MEL-28, 48 h, read-out: Activity
# [7] = test system: HCT-116; test: Anticancer activity against human HCT116 cells assessed as cell growth at 10^-5 M after 48 hrs by SRB assay; details: HCT-116, 48 h, read-out: Activity; method in brief: as §1
# [8] = test system: NCI-H226; test: Anticancer activity against human NCI-H226 cells assessed as cell growth at 10^-5 M after 48 hrs by SRB assay; details: NCI-H226, 48 h, read-out: Activity
# [9] = test system: OVCAR-8; test: Anticancer activity against human OVCAR8 cells assessed as cell growth at 10^-5 M after 48 hrs by SRB assay; details: OVCAR-8, 48 h, read-out: Activity
# [10] = test system: UO-31; test: Anticancer activity against human UO31 cells assessed as cell growth at 10^-5 M after 48 hrs by SRB assay; details: UO-31, 48 h, read-out: Activity
# Method in brief: (§2)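 NCI-60 single-dose screen: cells in RPMI 1640 with 5% FBS and 2 mM L-glutamine, plated at 5000–40,000 cells/well by doubling time, and preincubated 24 h at 37 °C. Compound given at one concentration from DMSO stock. Cells TCA-fixed and SRB-stained, absorbance at 515 nm. Percent growth relative to time-zero and untreated controls; inhibition % = 100 − growth %.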
# [11] = test system: RPMI-8226; test: Anticancer activity against human RPMI8226 cells assessed as cell growth at 10^-5 M after 48 hrs by SRB assay; details: RPMI-8226, 48 h, read-out: Activity
# [12] = test system: UACC-62; test: Anticancer activity against human UACC62 cells assessed as cell growth at 10^-5 M after 48 hrs by SRB assay; details: UACC-62, 48 h, read-out: Activity; method in brief: as §2
# [13] = test system: CAKI-1; test: Anticancer activity against human Caki1 cells assessed as cell growth at 10^-5 M after 48 hrs by SRB assay; details: CAKI-1, 48 h, read-out: Activity; method in brief: as §1
# [14] = test system: SK-MEL-2; test: Anticancer activity against human SK-MEL-2 cells assessed as cell growth at 10^-5 M after 48 hrs by SRB assay; details: SK-MEL-2, 48 h, read-out: Activity
# [15] = test system: OVCAR-5; test: Anticancer activity against human OVCAR5 cells assessed as cell growth at 10^-5 M after 48 hrs by SRB assay; details: OVCAR-5, 48 h, read-out: Activity
# [16] = test system: HOP-92; test: Anticancer activity against human HOP92 cells assessed as cell growth at 10^-5 M after 48 hrs by SRB assay; details: HOP-92, 48 h, read-out: Activity; method in brief: as §1
# [17] = test system: U-251; test: Anticancer activity against human U251 cells assessed as cell growth at 10^-5 M after 48 hrs by SRB assay; details: U-251, 48 h, read-out: Activity; method in brief: as §2
# [18] = test system: MDA-MB-435; test: Anticancer activity against human MDA-MB-435 cells assessed as cell growth at 10^-5 M after 48 hrs by SRB assay; details: MDA-MB-435, 48 h, read-out: Activity
# [19] = test system: UACC-257; test: Anticancer activity against human UACC257 cells assessed as cell growth at 10^-5 M after 48 hrs by SRB assay; details: UACC-257, 48 h, read-out: Activity; method in brief: as §2
# [20] = test system: BT-549; test: Anticancer activity against human BT549 cells assessed as cell growth at 10^-5 M after 48 hrs by SRB assay; details: BT-549, 48 h, read-out: Activity; method in brief: as §1
# [21] = test system: NCI-H522; test: Anticancer activity against human NCI-H522 cells assessed as cell growth at 10^-5 M after 48 hrs by SRB assay; details: NCI-H522, 48 h, read-out: Activity
# [22] = test system: MOLT-4; test: Anticancer activity against human MOLT4 cells assessed as cell growth at 10^-5 M after 48 hrs by SRB assay; details: MOLT-4, 48 h, read-out: Activity
# [23] = test system: NCI-H322M; test: Anticancer activity against human NCI-H322M cells assessed as cell growth at 10^-5 M after 48 hrs by SRB assay; details: read-out: Activity
# [24] = test system: HCT-15; test: Anticancer activity against human HCT15 cells assessed as cell growth at 10^-5 M after 48 hrs by SRB assay; details: HCT-15, 48 h, read-out: Activity; method in brief: as §1
# [25] = test system: SN12C; test: Anticancer activity against human SN12C cells assessed as cell growth at 10^-5 M after 48 hrs by SRB assay; details: read-out: Activity
# [26] = test system: RXF 393; test: Anticancer activity against human RXF393 cells assessed as cell growth at 10^-5 M after 48 hrs by SRB assay; details: RXF 393, 48 h, read-out: Activity
# [27] = test system: SNB-19; test: Anticancer activity against human SNB19 cells assessed as cell growth at 10^-5 M after 48 hrs by SRB assay; details: SNB-19, 48 h, read-out: Activity
# [28] = test system: SW-620; test: Anticancer activity against human SW620 cells assessed as cell growth at 10^-5 M after 48 hrs by SRB assay; details: SW-620, 48 h, read-out: Activity; method in brief: as §2
# [29] = test system: SF-268; test: Anticancer activity against human SF268 cells assessed as cell growth at 10^-5 M after 48 hrs by SRB assay; details: SF-268, 48 h, read-out: Activity
# [30] = test system: SF-539; test: Anticancer activity against human SF539 cells assessed as cell growth at 10^-5 M after 48 hrs by SRB assay; details: SF-539, 48 h, read-out: Activity
# [31] = test system: NCI-H23; test: Anticancer activity against human NCI-H23 cells assessed as cell growth at 10^-5 M after 48 hrs by SRB assay; details: NCI-H23, 48 h, read-out: Activity
SMILES,growth at 10 µM [1],growth at 10 µM [2],growth at 10 µM [3],growth at 10 µM [4],growth at 10 µM [5],growth at 10 µM [6],growth at 10 µM [7],growth at 10 µM [8],growth at 10 µM [9],growth at 10 µM [10],growth at 10 µM [11],growth at 10 µM [12],growth at 10 µM [13],growth at 10 µM [14],growth at 10 µM [15],growth at 10 µM [16],growth at 10 µM [17],growth at 10 µM [18],growth at 10 µM [19],growth at 10 µM [20],further results
O=C(NCCNc1nccc(-c2c(-c3cccc(O)c3)nc3sccn23)n1)Nc1cc(C(F)(F)F)cc(C(F)(F)F)c1,43.1%,51.2%,65.5%,82.2%,86%,68.8%,66.3%,101%,52.8%,73.1%,45.7%,54.4%,72.3%,110%,96.5%,74.4%,77%,9.9%,57%,87.6%,growth at 10 µM [21]: 69.5%; growth at 10 µM [22]: 60.2%; growth at 10 µM [23]: 87%; growth at 10 µM [24]: 79.2%; growth at 10 µM [25]: 82.8%; growth at 10 µM [26]: 41.4%; growth at 10 µM [27]: 90.8%; growth at 10 µM [28]: 73.5%; growth at 10 µM [29]: 69.4%; growth at 10 µM [30]: 96.5%; growth at 10 µM [31]: 90.9%
COc1cccc(-c2nc3sccn3c2-c2ccnc(NCCNC(=O)c3ccccc3)n2)c1,87.8%,79.7%,114%,89.2%,66.3%,64.2%,81.8%,79.3%,62.5%,53.8%,41.6%,24.6%,84.3%,73.3%,99.1%,77.8%,102%,55.2%,69.7%,85.1%,growth at 10 µM [21]: 61.8%; growth at 10 µM [22]: 53.4%; growth at 10 µM [23]: 110%; growth at 10 µM [24]: 81.9%; growth at 10 µM [25]: 84.3%; growth at 10 µM [26]: 86.3%; growth at 10 µM [27]: 110%; growth at 10 µM [28]: 114%; growth at 10 µM [29]: 92.7%; growth at 10 µM [30]: 97.7%; growth at 10 µM [31]: 87.3%
COc1cccc(-c2nc3sccn3c2-c2ccnc(NCCNC(=O)c3ccccc3O)n2)c1,77.2%,62.8%,113%,75%,89.7%,77.1%,69.7%,97.7%,55.2%,48.6%,26%,36.8%,68.8%,80.7%,112%,75.5%,103%,54.3%,78.7%,81.6%,growth at 10 µM [21]: 61.7%; growth at 10 µM [22]: 59.1%; growth at 10 µM [23]: 95.6%; growth at 10 µM [24]: 66.1%; growth at 10 µM [25]: 86%; growth at 10 µM [26]: 78.9%; growth at 10 µM [27]: 118%; growth at 10 µM [28]: 119%; growth at 10 µM [29]: 93.6%; growth at 10 µM [30]: 98%; growth at 10 µM [31]: 93.4%
COc1cccc(-c2nc3sccn3c2-c2ccnc(NCCNC(=O)c3cccc(C(F)(F)F)c3)n2)c1,58.6%,55%,87.1%,76%,63.5%,75.9%,56.9%,87.5%,40.5%,39.5%,25.8%,30.1%,50.6%,77%,97.8%,106%,74.5%,38.8%,78.4%,78.1%,growth at 10 µM [21]: 48.8%; growth at 10 µM [22]: 48%; growth at 10 µM [23]: 102%; growth at 10 µM [24]: 55.8%; growth at 10 µM [25]: 65.2%; growth at 10 µM [26]: 60.5%; growth at 10 µM [27]: 102%; growth at 10 µM [28]: 103%; growth at 10 µM [29]: 71%; growth at 10 µM [30]: 88.3%; growth at 10 µM [31]: 70.7%
COc1cccc(-c2nc3sccn3c2-c2ccnc(NCCNC(=O)c3cc(C(F)(F)F)cc(C(F)(F)F)c3)n2)c1,79.4%,49.5%,90.2%,90.9%,95.6%,97.6%,69.1%,102%,82.4%,61.2%,50%,70.3%,85.9%,81.8%,101%,38.5%,92%,83.9%,99.6%,86.2%,growth at 10 µM [21]: 78.4%; growth at 10 µM [22]: 67.6%; growth at 10 µM [23]: 95.5%; growth at 10 µM [24]: 83.8%; growth at 10 µM [25]: 90.8%; growth at 10 µM [26]: 51.2%; growth at 10 µM [27]: 99.2%; growth at 10 µM [28]: 119%; growth at 10 µM [29]: 82.5%; growth at 10 µM [30]: 88.3%; growth at 10 µM [31]: 102%
COc1cccc(-c2nc3sccn3c2-c2ccnc(NCCNC(=O)c3ccc(N4CCOCC4)c(C(F)(F)F)c3)n2)c1,76.2%,60.8%,93.3%,93.8%,64.6%,89.5%,82.6%,85.4%,62.4%,58.2%,39%,41.3%,68.8%,86.5%,96.9%,85.1%,87.2%,60.8%,87.7%,74.8%,growth at 10 µM [21]: 60.6%; growth at 10 µM [22]: 50.8%; growth at 10 µM [23]: 101%; growth at 10 µM [24]: 66.6%; growth at 10 µM [25]: 91.7%; growth at 10 µM [26]: 78.5%; growth at 10 µM [27]: 105%; growth at 10 µM [28]: 108%; growth at 10 µM [29]: 89.7%; growth at 10 µM [30]: 79%; growth at 10 µM [31]: 102%
